The results in this text go back to ChEMBL document CHEMBL1275303, “Synthesis and antimicrobial activity of 2-substituted [4-(1,3,4-oxadiazol-2-yl methyl)] phthalazin-1(2H)-one derivatives” (2010).

Test [1] has as its system Escherichia coli. In words: Antimicrobial activity against Escherichia coli at 50 ug/mL after 24 hrs by well plate method. The format is functional. Particulars: read-out: IZ. In short, it runs like this: (§1)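 Agar well diffusion in nutrient agar. About 1 cm³ of a 24 h broth culture was placed in sterile dishes, and molten agar at 45 °C was poured over it and set. 6 mm wells were bored and filled with compound in DMSO (100 or 50). Plates were incubated 24 h at 37 °C, and the inhibition zone was read in mm. Duplicate runs, with standard deviation; amoxicillin as reference.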

Test [2] has as its system Staphylococcus aureus. Briefly: Antimicrobial activity against Staphylococcus aureus at 100 ug/mL after 24 hrs by well plate method. The format is functional. Particulars: read-out: IZ. In short, it runs like this: as §1
The test system of test [3] is Chrysosporium keratinophilum. In words: Antimicrobial activity against Chrysosporium keratinophilum at 100 ug/mL after 72 hrs by well plate method. The format is functional. The note with it: read-out: IZ. In short, it runs like this: (§2)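 Antifungal well-plate assay on Sabouraud dextrose agar using a 72 h old broth culture of the fungal strain. Wells were filled with compound dissolved in DMSO (100 or 50), and the zone of inhibition around each well was measured. […] served as reference.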

Test [4] has as its system Nannizzia gypsea. Briefly: Antimicrobial activity against Microsporum gypseum at 50 ug/mL after 72 hrs by well plate method. The test is classed as functional. Particulars: read-out: IZ. In short, it runs like this:
as §2

The test system of test [5] is Salmonella typhi. Briefly: Antimicrobial activity against Salmonella typhi at 50 ug/mL after 24 hrs by well plate method. The format is functional, Salmonella enterica subsp. enterica serovar Typhi. The note with it: Salmonella enterica, read-out: IZ. In short, it runs like this: (§3)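 Agar well diffusion in nutrient agar: about 1 cm³ of a 24 h broth culture placed in a sterile dish, molten agar at 45 °C poured over it and allowed to set. 6 mm holes cut with a sterile cork borer and filled with compound solution in DMSO. Incubated 24 h at 37 °C; inhibition zone diameter read in mm. Run in duplicate, standard deviation calculated.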

In test [6] the test system is Chrysosporium keratinophilum. Briefly: Antimicrobial activity against Chrysosporium keratinophilum at 50 ug/mL after 72 hrs by well plate method. The note with it: read-out: IZ. The test is classed as functional. In short, it runs like this: as §2
For test [7], the system named is Aspergillus flavus. In words: Antimicrobial activity against Aspergillus flavus at 100 ug/mL after 72 hrs by well plate method. The format is functional. Particulars: read-out: IZ.
Test [8] deals with Salmonella typhi. In words: Antimicrobial activity against Salmonella typhi at 100 ug/mL after 24 hrs by well plate method. The note with it: Salmonella enterica, read-out: IZ. The format is functional, Salmonella enterica subsp. enterica serovar Typhi. In short, it runs like this:
as §3

For test [9], the system named is Staphylococcus aureus. In words: Antimicrobial activity against Staphylococcus aureus at 50 ug/mL after 24 hrs by well plate method. The test is classed as functional. Particulars: read-out: IZ. In short, it runs like this:
as §1

In test [10] the test system is Escherichia coli. Briefly: Antimicrobial activity against Escherichia coli at 100 ug/mL after 24 hrs by well plate method. The format is functional. Particulars: read-out: IZ. In short, it runs like this:
as §1

For test [11], the system named is Aspergillus flavus. Briefly: Antimicrobial activity against Aspergillus flavus at 50 ug/mL after 72 hrs by well plate method. The format is functional. The note with it: read-out: IZ.
Test [12] deals with Bacillus subtilis. In words: Antimicrobial activity against Bacillus subtilis at 100 ug/mL after 24 hrs by well plate method. The test is classed as functional. The note with it: read-out: IZ. In short, it runs like this:
as §1

The subject of test [13] is Nannizzia gypsea. In words: Antimicrobial activity against Microsporum gypseum at 100 ug/mL after 72 hrs by well plate method. The format is functional. The note with it: read-out: IZ. In short, it runs like this: as §2
The test system of test [14] is Candida albicans. In words: Antimicrobial activity against Candida albicans at 100 ug/mL after 72 hrs by well plate method. The test is classed as functional. Particulars: read-out: IZ. In short, it runs like this: as §2
Test [15] relates to Candida albicans. In words: Antimicrobial activity against Candida albicans at 50 ug/mL after 72 hrs by well plate method. The format is functional. Particulars: read-out: IZ. In short, it runs like this: as §2
The subject of test [16] is Bacillus subtilis. In words: Antimicrobial activity against Bacillus subtilis at 50 ug/mL after 24 hrs by well plate method. The test is classed as functional. The note with it: read-out: IZ. In short, it runs like this: as §1

With `Cc1nnc(Cc2nn(CCN3CCOCC3)c(=O)c3ccccc23)o1`, the zone of inhibition at 50 µg/mL in the test on Escherichia coli [1] is 0 mm; in the test on Nannizzia gypsea [4] it was 0 mm; in the test on Salmonella typhi [5] it was 1.5 mm; in test [6], 0 mm; with Staphylococcus aureus [9], 0 mm; in the test with Aspergillus flavus [11], 1 mm. The zone of inhibition at 50 µg/mL in the test on Candida albicans [15] was determined as 1 mm; in the test on Bacillus subtilis [16] it was 0 mm. The zone of inhibition at 100 µg/mL was found to be 3.5 mm with Staphylococcus aureus [2]; 0 mm in test [3]; 3.5 mm with Aspergillus flavus [7]; 4.5 mm in the test on Salmonella typhi [8]; 2.5 mm in the test on Escherichia coli [10]; 1 mm in the test with Bacillus subtilis [12]. In addition, the zone of inhibition at 100 µg/mL in the test on Nannizzia gypsea [13] turned out to be 3.5 mm; in the test on Candida albicans [14], 2.5 mm.
Take `O=c1c2ccccc2c(Cc2nnc(C(F)(F)F)o2)nn1CCN1CCOCC1`: the zone of inhibition at 50 µg/mL in the test with Escherichia coli [1] is 0 mm; in the test on Nannizzia gypsea [4], 2 mm; in the test with Salmonella typhi [5], 0 mm; in test [6], 2 mm; in the test on Staphylococcus aureus [9], 0 mm; in the test with Aspergillus flavus [11], 2.5 mm. For the same compound, the zone of inhibition at 50 µg/mL in the test with Candida albicans [15] is 0.5 mm; in the test with Bacillus subtilis [16], 2 mm. Also, the zone of inhibition at 100 µg/mL came to 0 mm in the test with Staphylococcus aureus [2]; 4.5 mm in test [3]; 5.5 mm with Aspergillus flavus [7]; 2.5 mm with Salmonella typhi [8]; 3.5 mm with Escherichia coli [10]; 5 mm with Bacillus subtilis [12]. In addition, the zone of inhibition at 100 µg/mL was found to be 4 mm in the test with Nannizzia gypsea [13] and 3.5 mm in the test on Candida albicans [14].
In the case of `O=c1c2ccccc2c(Cc2nnc(C3CC3)o2)nn1CCN1CCOCC1`, the zone of inhibition at 50 µg/mL in the test with Escherichia coli [1] was determined as 1.5 mm; in the test with Nannizzia gypsea [4], 3.5 mm; in the test on Salmonella typhi [5] it was 2.5 mm; in [6], 0.5 mm; in the test on Staphylococcus aureus [9], 0 mm; in the test with Aspergillus flavus [11] it was 2.5 mm. Moreover, the zone of inhibition at 50 µg/mL in the test on Candida albicans [15] is 2.5 mm; in the test with Bacillus subtilis [16], 3.5 mm. Besides, the zone of inhibition at 100 µg/mL was found to be 1.5 mm with Staphylococcus aureus [2]; 2.5 mm in [3]; 5 mm in the test on Aspergillus flavus [7]; 6.5 mm in the test with Salmonella typhi [8]; 5 mm with Escherichia coli [10]; 5.5 mm in the test with Bacillus subtilis [12]. The results for the zone of inhibition at 100 µg/mL in the test with Nannizzia gypsea [13] and in the test on Candida albicans [14] were 6 mm and 4.5 mm, respectively.
For `O=c1c2ccccc2c(Cc2nnc(-c3ccc(F)cc3)o2)nn1CCN1CCOCC1`, the zone of inhibition at 50 µg/mL with Escherichia coli [1] came to 0 mm; in the test with Nannizzia gypsea [4], 4 mm; in the test on Salmonella typhi [5], 3.5 mm; in test [6] it was 2.5 mm; with Staphylococcus aureus [9] it was 0 mm; in the test on Aspergillus flavus [11], 2 mm. Further, the zone of inhibition at 50 µg/mL was 2.5 mm in the test with Candida albicans [15] and 3 mm with Bacillus subtilis [16]. Further, the zone of inhibition at 100 µg/mL with Staphylococcus aureus [2] worked out at 1 mm; in test [3] it was 5.5 mm; in the test on Aspergillus flavus [7], 4 mm; with Salmonella typhi [8] it was 5 mm; in the test with Escherichia coli [10], 2 mm; with Bacillus subtilis [12], 6 mm. The zone of inhibition at 100 µg/mL stood at 7.5 mm in the test on Nannizzia gypsea [13] and 5.5 mm in the test with Candida albicans [14].
Turning to `O=c1c2ccccc2c(Cc2nnc(-c3ccc(Cl)cc3)o2)nn1CCN1CCOCC1`, the zone of inhibition at 50 µg/mL with Escherichia coli [1] came out at 3 mm; in the test on Nannizzia gypsea [4], 1 mm; in the test with Salmonella typhi [5], 3 mm; in test [6] it was 0 mm; in the test with Staphylococcus aureus [9], 5 mm; in the test on Aspergillus flavus [11] it was 0 mm. Also, the zone of inhibition at 50 µg/mL in the test with Candida albicans [15] is 1 mm; in the test on Bacillus subtilis [16], 2 mm. Besides, the zone of inhibition at 100 µg/mL in the test with Staphylococcus aureus [2] was found to be 8 mm; in test [3], 1.5 mm; with Aspergillus flavus [7], 1 mm; in the test with Salmonella typhi [8] it was 4.5 mm; in the test with Escherichia coli [10], 7 mm; in the test with Bacillus subtilis [12], 4 mm. Besides, the values for the zone of inhibition at 100 µg/mL in the test with Nannizzia gypsea [13] and with Candida albicans [14] were 3 mm and 3.5 mm, respectively.
